18 compounds from ChEMBL document CHEMBL1137301 (J Med Chem, 2006) can be followed below.

For assay [1], the target named is T1, Melatonin receptor type 1A (Homo sapiens, UniProt P48039). Put plainly: Displacement of 2-[125I]iodomelatonin from human MT1 receptor expressed in NIH3T3 cells. Format: cell-based.
The target in assay [2] is T2, Melatonin receptor type 1B (Homo sapiens, UniProt P49286).
T2 sequence (P49286 whole entry): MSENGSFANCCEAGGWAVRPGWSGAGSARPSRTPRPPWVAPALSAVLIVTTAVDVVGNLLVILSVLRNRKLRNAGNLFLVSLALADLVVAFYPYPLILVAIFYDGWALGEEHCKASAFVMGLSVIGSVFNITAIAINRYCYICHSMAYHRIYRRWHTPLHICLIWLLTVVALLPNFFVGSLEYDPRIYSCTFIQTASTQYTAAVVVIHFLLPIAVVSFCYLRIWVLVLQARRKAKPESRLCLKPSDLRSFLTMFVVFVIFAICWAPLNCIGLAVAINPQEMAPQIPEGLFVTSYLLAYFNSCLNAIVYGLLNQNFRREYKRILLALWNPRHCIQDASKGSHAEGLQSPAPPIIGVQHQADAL
In words: Displacement of 2-[125I]iodomelatonin from human MT2 receptor expressed in NIH3T3 cells. In kind it is cell-based.

For assay [3], the target named is T3, Melatonin receptor type 1B (Homo sapiens) (UniProt P49286).
T3 sequence (whole entry): T2 sequence (P49286 whole entry)
Put plainly: Intrinsic activity at human MT2 receptor expressed in NIH3T3 cells assessed as stimulation of [35S]GTP-gamma-S binding relative to MLT. Format: functional, cell-based. A general note: GTPγS resists hydrolysis and so accumulates on activated G proteins.

The target in assay [4] is T1, Melatonin receptor type 1A. Put plainly: Intrinsic activity at human MT1 receptor expressed in NIH3T3 cells assessed as stimulation of [35S]GTPgammaS binding relative to MLT. Format: functional, cell-based.
Assay [5] deals with T1, Melatonin receptor type 1A. Put plainly: Activity at human MT1 receptor expressed in NIH3T3 cells assessed as inhibition of MLT-stimulated [35S]GTP-gamma-S binding. Format: functional, cell-based. Conditions: filed as partial agonist.
In assay [6] the target is Melatonin receptor (Homo sapiens) (UniProt P48039+P49286). In words: Selectivity for human MT2 receptor over MT1 receptor. Format: protein assay. The method in brief:
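Incubation was 90 min at 37 °C in 50 mM Tris/HCl, pH 7.4, with nonspecific binding defined by 10 µM MLT. Ki came from IC50 via Cheng-Prusoff, mean of at least three runs in duplicate. The ratio compares MT1 and MT2 Ki.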

Assay [7] addresses T3, Melatonin receptor type 1B (Homo sapiens). In words: (§1) Activity at human MT2 receptor expressed in NIH3T3 cells assessed as inhibition of MLT-stimulated [35S]GTPgammaS binding. Format: functional, cell-based. The method in brief: (§2)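 Antagonism was measured in [35S]GTPγS binding on human MT2 NIH3T3 membranes (30 min, 30 °C; GDP 50 µM, NaCl 100 mM, MgCl2 3 mM). MLT concentration-response curves were run alone and with antagonist at 1, 10, 100 and 1000 nM.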

The target of assay [8] is T2, Melatonin receptor type 1B. The description is as §1. Format: functional, cell-based. Conditions: read-out: pA2 (converted). The method in brief: as §2

Chain of Melatonin receptor (Homo sapiens) (P48039 whole entry, looked up, one chain of several): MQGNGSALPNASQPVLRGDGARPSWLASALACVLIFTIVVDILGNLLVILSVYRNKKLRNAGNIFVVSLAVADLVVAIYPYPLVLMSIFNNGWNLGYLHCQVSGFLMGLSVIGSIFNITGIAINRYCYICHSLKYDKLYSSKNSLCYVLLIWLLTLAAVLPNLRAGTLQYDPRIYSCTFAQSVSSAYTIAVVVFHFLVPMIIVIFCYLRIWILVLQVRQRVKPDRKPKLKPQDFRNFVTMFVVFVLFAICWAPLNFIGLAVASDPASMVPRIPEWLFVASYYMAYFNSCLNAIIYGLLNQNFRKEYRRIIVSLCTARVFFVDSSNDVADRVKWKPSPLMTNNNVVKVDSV
T1 sequence (P48039 whole entry): as the sequence (P48039 whole entry, looked up, one chain of several) above

Usually Ki stands for a dissociation constant, usually derived from enzyme kinetics or from competition with a known ligand. `O=C(NCC=C(c1ccccc1)c1ccccc1)C1CCC1`: the figures for the Ki in assay [1] and in assay [2] were 912 nM and 13.2 nM, respectively. The Intrinsic activity in assay [3] was -0.2; in assay [4], -0.18.

As to `COc1cccc(/C(=C\CNC(=O)C2CCC2)c2ccccc2)c1`, the Ki in assay [1] is 257 nM; in assay [2], 1.55 nM. Moreover, the Intrinsic activity in assay [3] is -0.02; in assay [4] it was -0.04.

As to `COc1cccc(/C(=C\CNC(C)=O)c2ccccc2)c1`, the Ki is 229 nM in assay [1] and 2.51 nM in assay [2]. In addition, the values for the Intrinsic activity in assay [3] and in assay [4] were 0.3 and 0.45, respectively.

Consider `CC(=O)NCC=C(c1ccccc1)c1ccccc1`, for which the Ki in assay [1] was 513 nM; in assay [2], 11.5 nM. Moreover, the Intrinsic activity in assay [3] was 0.19; in assay [4], -0.03.

On to `CC(=O)NC/C(=C\c1ccccc1)c1ccccc1`, for which the figures for the inhibition constant Ki in assay [1] and in assay [2] were 1200 nM and 148 nM, respectively. Also, the Intrinsic activity in assay [3] was determined as 0.18; in assay [4] it was 0.11.

`COc1ccc(Cc2ccccc2)c(CCNC(C)=O)c1`: the Ki is 69.2 nM in assay [1] and 6.03 nM in assay [2]. For the same compound, the results for the Intrinsic activity in assay [3] and in assay [4] were 0.06 and 0.24, respectively.

Turning to `COc1cccc(C(=CCNC(C)=O)c2cccc(OC)c2)c1`, the Activity entry in assay [5] and in assay [7] (filed as partial agonist) was “Partial agonist” in each case. The values for the Ki in assay [1] and in assay [2] were 58.9 nM and 0.275 nM, respectively. The Intrinsic activity in assay [3] was 0.34; in assay [4] it was 0.2. Besides, the Selectivity ratio in assay [6] is 214.

As for `COc1cccc(/C(=C/CNC(=O)C2CCC2)c2ccccc2)c1`, the Ki in assay [1] was 93.3 nM; in assay [2], 0.525 nM. The Intrinsic activity is 0.13 in assay [3] and 0.29 in assay [4]. Further, in assay [6], the Selectivity ratio came to 178. Also, in assay [7] (filed as antagonist), the Activity result is “Antagonist”. Besides, in assay [8], the Kb was 0.389 nM.

In the case of `CC(=O)NC/C(=C/c1ccccc1)c1ccccc1`, the inhibition constant (Ki) was 3630 nM in assay [1] and 525 nM in assay [2]. The results for the Intrinsic activity in assay [3] and in assay [4] were -0.15 and -0.23, respectively.

In the case of `CCC(=O)NCC(Cc1ccccc1)c1cccc(OC)c1` (configuration not stated), the Ki is 525 nM in assay [1] and 191 nM in assay [2]. Besides, the figures for the Intrinsic activity in assay [3] and in assay [4] were -0.25 and -0.13, respectively.

For the compound `COc1cccc(C(CCNC(C)=O)c2ccccc2)c1` (racemic), the Ki in assay [1] was 2190 nM; in assay [2], 5.37 nM. For the same compound, the Intrinsic activity in assay [3] was found to be 0.04; in assay [4], 0.24. For the same compound, the Selectivity ratio in assay [6] was determined as 407.

As for `CCCC(=O)NCCC(c1ccccc1)c1cccc(OC)c1` (racemic), the Ki in assay [1] was 550 nM; in assay [2], 2.63 nM. Besides, the Intrinsic activity stood at 0.27 in assay [3] and 0.21 in assay [4]. In addition, the Selectivity ratio in assay [6] stood at 209.

`CCC(=O)NCCC(c1ccccc1)c1cccc(OC)c1` (racemic): the results for the inhibition constant (Ki) in assay [1] and in assay [2] were 363 nM and 5.01 nM, respectively. For the same compound, the Intrinsic activity in assay [3] came out at 0.28; in assay [4] it was 0.31.

Consider `CCC(=O)NCCc1cccc(Cc2ccccc2)c1`, for which the Ki is 389 nM in assay [1] and 661 nM in assay [2]. Moreover, the Intrinsic activity was 0.48 in assay [3] and 0.24 in assay [4].

`COc1cccc(C(CNC(C)=O)Cc2ccccc2)c1` (configuration not stated): the results for the Ki in assay [1] and in assay [2] were 692 nM and 204 nM, respectively. For the same compound, the Intrinsic activity was -0.18 in assay [3] and -0.23 in assay [4].

As for `COc1cccc(/C(=C/CNC(C)=O)c2ccccc2)c1`, the Activity entry in assay [5] and in assay [7] (filed as partial agonist) was “Partial agonist” each time. Further, the Ki in assay [1] was 2.69 nM; in assay [2], 0.219 nM. The Intrinsic activity in assay [3] stood at 0.38; in assay [4], 0.54.

`CC(=O)NCC(Cc1ccccc1)c1ccccc1` (configuration not stated): the Ki in assay [1] was 708 nM; in assay [2], 417 nM. Moreover, the Intrinsic activity in assay [3] was -0.43; in assay [4], -0.3.

Regarding `CC(=O)NCCC(c1ccccc1)c1ccccc1`, the Ki in assay [1] was 4170 nM; in assay [2], 141 nM. For the same compound, the Intrinsic activity in assay [3] is -0.23; in assay [4] it was -0.19.
